According to ChEMBL document CHEMBL4689842, “EUbOPEN Chemogenomics Library wave 1” (2021):

Test system: Fibroblast
Assay: Multiplex assay against human fibroblast
Assay type: toxicity, cell-based
Method in brief: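 Phenotypes for tubulin, mitochondrial mass and membrane permeability are expressed as per cents of healthy-nucleus cells. Cells were stained live at seeding with Hoechst33342, BioTracker Green Microtubule Cytoskeleton Dye, MitoTracker Red and Annexin V Alexa Fluor 680, then imaged after compound addition on a CQ1 microscope at 37°C and 5% CO2. Machine-learning gating in CellPathfinder separated Hoechst high-intensity objects from normal cells, divided normal cells by nuclear state (healthy, pyknosed, fragmented) and divided pyknosed cells into mitotic or apoptotic.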

[1] = 12 h, 1 µM, compound concentration 1 uM, replicate 1
[2] = 12 h, 1 µM, compound concentration 1 uM, replicate 2
[3] = 12 h, 10 µM, compound concentration 10 uM, replicate 1
[4] = 12 h, 10 µM, compound concentration 10 uM, replicate 2
[5] = 24 h, 1 µM, compound concentration 1 uM, replicate 1
[6] = 24 h, 1 µM, compound concentration 1 uM, replicate 2
[7] = 24 h, 10 µM, compound concentration 10 uM, replicate 1
[8] = 24 h, 10 µM, compound concentration 10 uM, replicate 2
[9] = 48 h, 1 µM, compound concentration 1 uM, replicate 1
[10] = 48 h, 1 µM, compound concentration 1 uM, replicate 2
[11] = 48 h, 10 µM, compound concentration 10 uM, replicate 1
[12] = 48 h, 10 µM, compound concentration 10 uM, replicate 2

O=c1cc(N2CCOCC2)oc2c(-c3cccc4c3sc3ccccc34)cccc12
Population Apoptotic (%) [1]: 65%
Population Fragmented Nuclei (%) [1]: 23%
Population Healthy Nuclei (%) [1]: 44%
Population Hoechst High Intensity Objects (%) [1]: 13%
Population Membrane Permeable-Phenotype (%) [1]: 32%
Population Mitochondria Different-Phenotype (%) [1]: 5%
Population Mitotic Cells (%) [1]: 34%
Population Normal (%) [1]: 86%
Population Pyknosed Nuclei (%) [1]: 32%
Population Tubulin-Different-Phenotype (%) [1]: 36%
Total Cell Count [1]: 136
Population Apoptotic (%) [2]: 100%
Population Fragmented Nuclei (%) [2]: 15%
Population Healthy Nuclei (%) [2]: 77%
Population Hoechst High Intensity Objects (%) [2]: 10%
Population Membrane Permeable-Phenotype (%) [2]: 2%
Population Mitochondria Different-Phenotype (%) [2]: 6%
Population Mitotic Cells (%) [2]: 0%
Population Normal (%) [2]: 90%
Population Pyknosed Nuclei (%) [2]: 6%
Population Tubulin-Different-Phenotype (%) [2]: 14%
Total Cell Count [2]: 79
Population Apoptotic (%) [3]: 61%
Population Fragmented Nuclei (%) [3]: 35%
Population Healthy Nuclei (%) [3]: 28%
Population Hoechst High Intensity Objects (%) [3]: 13%
Population Membrane Permeable-Phenotype (%) [3]: 30%
Population Mitochondria Different-Phenotype (%) [3]: 28%
Population Mitotic Cells (%) [3]: 38%
Population Normal (%) [3]: 86%
Population Pyknosed Nuclei (%) [3]: 36%
Population Tubulin-Different-Phenotype (%) [3]: 95%
Total Cell Count [3]: 171
Population Apoptotic (%) [4]: 31%
Population Fragmented Nuclei (%) [4]: 19%
Population Healthy Nuclei (%) [4]: 45%
Population Hoechst High Intensity Objects (%) [4]: 16%
Population Membrane Permeable-Phenotype (%) [4]: 23%
Population Mitochondria Different-Phenotype (%) [4]: 90%
Population Mitotic Cells (%) [4]: 68%
Population Normal (%) [4]: 83%
Population Pyknosed Nuclei (%) [4]: 34%
Total Cell Count [4]: 70
Population Apoptotic (%) [5]: 57%
Population Fragmented Nuclei (%) [5]: 19%
Population Healthy Nuclei (%) [5]: 60%
Population Hoechst High Intensity Objects (%) [5]: 9%
Population Membrane Permeable-Phenotype (%) [5]: 31%
Population Mitochondria Different-Phenotype (%) [5]: 2%
Population Mitotic Cells (%) [5]: 42%
Population Normal (%) [5]: 90%
Population Pyknosed Nuclei (%) [5]: 20%
Population Tubulin-Different-Phenotype (%) [5]: 39%
Total Cell Count [5]: 151
Population Apoptotic (%) [6]: 60%
Population Fragmented Nuclei (%) [6]: 11%
Population Healthy Nuclei (%) [6]: 82%
Population Hoechst High Intensity Objects (%) [6]: 6%
Population Membrane Permeable-Phenotype (%) [6]: 9%
Population Mitochondria Different-Phenotype (%) [6]: 9%
Population Mitotic Cells (%) [6]: 40%
Population Normal (%) [6]: 93%
Population Pyknosed Nuclei (%) [6]: 6%
Population Tubulin-Different-Phenotype (%) [6]: 15%
Total Cell Count [6]: 86
Population Apoptotic (%) [7]: 77%
Population Fragmented Nuclei (%) [7]: 28%
Population Healthy Nuclei (%) [7]: 45%
Population Hoechst High Intensity Objects (%) [7]: 14%
Population Membrane Permeable-Phenotype (%) [7]: 19%
Population Mitochondria Different-Phenotype (%) [7]: 40%
Population Mitotic Cells (%) [7]: 22%
Population Normal (%) [7]: 85%
Population Pyknosed Nuclei (%) [7]: 26%
Population Tubulin-Different-Phenotype (%) [7]: 95%
Total Cell Count [7]: 160
Population Apoptotic (%) [8]: 66%
Population Fragmented Nuclei (%) [8]: 14%
Population Healthy Nuclei (%) [8]: 21%
Population Hoechst High Intensity Objects (%) [8]: 6%
Population Membrane Permeable-Phenotype (%) [8]: 50%
Population Mitochondria Different-Phenotype (%) [8]: 70%
Population Mitotic Cells (%) [8]: 33%
Population Normal (%) [8]: 94%
Population Pyknosed Nuclei (%) [8]: 63%
Population Tubulin-Different-Phenotype (%) [8]: 70%
Total Cell Count [8]: 86
Population Apoptotic (%) [9]: 60%
Population Fragmented Nuclei (%) [9]: 33%
Population Healthy Nuclei (%) [9]: 56%
Population Hoechst High Intensity Objects (%) [9]: 11%
Population Membrane Permeable-Phenotype (%) [9]: 21%
Population Mitochondria Different-Phenotype (%) [9]: 7%
Population Mitotic Cells (%) [9]: 40%
Population Normal (%) [9]: 88%
Population Pyknosed Nuclei (%) [9]: 10%
Population Tubulin-Different-Phenotype (%) [9]: 27%
Total Cell Count [9]: 167
Population Apoptotic (%) [10]: 50%
Population Fragmented Nuclei (%) [10]: 18%
Population Healthy Nuclei (%) [10]: 76%
Population Hoechst High Intensity Objects (%) [10]: 6%
Population Membrane Permeable-Phenotype (%) [10]: 17%
Population Mitochondria Different-Phenotype (%) [10]: 2%
Population Mitotic Cells (%) [10]: 50%
Population Normal (%) [10]: 93%
Population Pyknosed Nuclei (%) [10]: 4%
Population Tubulin-Different-Phenotype (%) [10]: 24%
Total Cell Count [10]: 97
Population Apoptotic (%) [11]: 68%
Population Fragmented Nuclei (%) [11]: 51%
Population Healthy Nuclei (%) [11]: 23%
Population Hoechst High Intensity Objects (%) [11]: 12%
Population Membrane Permeable-Phenotype (%) [11]: 17%
Population Mitochondria Different-Phenotype (%) [11]: 37%
Population Mitotic Cells (%) [11]: 31%
Population Normal (%) [11]: 87%
Population Pyknosed Nuclei (%) [11]: 25%
Population Tubulin-Different-Phenotype (%) [11]: 80%
Total Cell Count [11]: 173
Population Apoptotic (%) [12]: 64%
Population Fragmented Nuclei (%) [12]: 27%
Population Healthy Nuclei (%) [12]: 55%
Population Hoechst High Intensity Objects (%) [12]: 10%
Population Membrane Permeable-Phenotype (%) [12]: 6%
Population Mitochondria Different-Phenotype (%) [12]: 48%
Population Mitotic Cells (%) [12]: 35%
Population Normal (%) [12]: 90%
Population Pyknosed Nuclei (%) [12]: 17%
Population Tubulin-Different-Phenotype (%) [12]: 88%
Total Cell Count [12]: 90
